Common to all, as to assay type: functional
The subject of assay [1] is Rattus norvegicus. Kind of assay: Dose required for antihypertensive activity in spontaneous hypertensive rats after oral administration. The essentials:
(§1)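 Male SH rats (Okamoto strain), 250-380 g, groups of four to eight, dosed orally. Systolic pressure by tail cuff at 35 °C ambient, before and 2 h after dosing. ED20 = dose lowering systolic pressure 20%, corrected for placebo controls; from log dose vs Δ% regression; relative potency vs labetalol (=1.0).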

The subject of assay [2] is Rattus norvegicus. The assay can be described thus: Dose required for hypotensive activity in anesthetized rat after intravenous administration. The essentials:
(§2)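 Male Sprague-Dawley rats, 230-280 g, anesthetized with urethane 1.78 g/kg ip; groups of two to five. Compound given iv. Mean carotid arterial pressure recorded by transducer. ED20 = dose lowering mean carotid pressure by 20%; 95% confidence limits; relative potency versus labetalol (=1.0).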

Assay [3] relates to Rattus norvegicus. The assay can be described thus: Dose required for inhibition of isoproterenol-induced tachycardia in pithed rat after intravenous administration. The essentials:
(§3)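 Male Sprague-Dawley rats, 200-240 g, anesthetized with amobarbital 120 mg/kg ip, pithed and ventilated via tracheal cannula; groups of two to five. Isoproterenol 0.1 μg/kg iv given before and 5 min after iv compound; heart rate by rate meter. ED50 = dose halving tachycardia; 95% confidence limits; relative potency vs labetalol (=1.0).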

Assay [4] relates to Rattus norvegicus. Kind of assay: Relative potency required for hypotensive activity in anesthetized rat. In a few lines:
as §2

Assay [5] deals with Rattus norvegicus. Kind of assay: Relative potency required for inhibition of isoproterenol-induced tachycardia in pithed rat after intravenous administration. In a few lines: as §3
The test system of assay [6] is Rattus norvegicus. Kind of assay: Relative potency required for antihypertensive activity in spontaneous hypertensive rats after oral administration. The essentials: as §1
For assay [7], the system named is Rattus norvegicus. Kind of assay: Dose of compound required for hypotensive activity in anesthetized rat. The essentials:
as §2

For assay [8], the species on record is Rattus norvegicus. Kind of assay: Relative potency required for inhibition of L-phenylephrine-induced pressor response in pithed rats. The essentials:
(§4)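 Pithed male Sprague-Dawley rats, 200-240 g, amobarbital 120 mg/kg ip, artificially ventilated; three to five per dose. l-Phenylephrine 1.47 μg/kg iv before and 5 min after iv compound; carotid pressure recorded. ED50 = dose halving phenylephrine pressor rise; 95% confidence limits; relative potency vs labetalol (=1.0).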

In assay [9] the test system is Rattus norvegicus. Kind of assay: Dose required for inhibition of L-phenylephrine-induced pressor response in pithed rats after intravenous administration. In a few lines:
as §4

Consider `COc1ccc(CC(C)NCC(O)COc2ccccc2/C=C/c2cc(C)no2)cc1OC` (stereo not given), for which the ED20 in the assay with Rattus norvegicus [1] is greater than 21.5 mg/kg; in the assay on Rattus norvegicus [2], roughly 2.15 mg/kg. Further, the ED50 in the assay on Rattus norvegicus [3] is roughly 0.464 mg/kg. Also, the Relative potency in the assay with Rattus norvegicus [4] was roughly 2.4; in the assay on Rattus norvegicus [5] it was roughly 3.
For `Cc1cc(/C=C/c2ccccc2OCC(O)CNC(C)CCc2ccccc2)on1` (stereo not given), the values for the ED20 with Rattus norvegicus [1] and in the assay with Rattus norvegicus [2] were roughly 46.4 mg/kg and roughly 1 mg/kg, respectively. In addition, the ED50 with Rattus norvegicus [3] was roughly 0.0464 mg/kg. The Relative potency in the assay on Rattus norvegicus [4] was roughly 5.2; in the assay with Rattus norvegicus [5], roughly 3; in the assay with Rattus norvegicus [6] it was roughly 1.
On to `Cc1cc(/C=C/c2ccccc2OCC(O)CNC(C)CCc2ccc(O)cc2)on1` (stereo not given), for which the figures for the ED20 in the assay with Rattus norvegicus [1] and with Rattus norvegicus [2] were roughly 46.4 mg/kg and 0.49 mg/kg, respectively. It took a dose of 0.011 mg/kg to reach the 50% effect level with Rattus norvegicus [3] (ED50). Moreover, the Relative potency in the assay with Rattus norvegicus [4] is 10.6; in the assay on Rattus norvegicus [5], 12.7; in the assay with Rattus norvegicus [6] it was roughly 1.
For `Cc1cc(C=Cc2ccccc2OCC(O)CNC(C)(C)C)no1.Cl` (stereo not given), the ED20 is roughly 21.5 mg/kg in the assay on Rattus norvegicus [1] and roughly 2.15 mg/kg with Rattus norvegicus [2]. The same compound registered an ED50 in the assay with Rattus norvegicus [3] of 0.013 mg/kg. For the same compound, the values for the Relative potency in the assay on Rattus norvegicus [4], with Rattus norvegicus [5] and in the assay on Rattus norvegicus [6] were roughly 2.4, 10.8 and roughly 2.2, respectively.
Turning to `CC(C)NCC(O)COc1ccccc1/C=C/c1cc(Cl)no1` (stereo not given), the ED20 was greater than 21.5 mg/kg with Rattus norvegicus [1] and 0.68 mg/kg in the assay on Rattus norvegicus [7]. Further, it took a dose of 0.0464 mg/kg to reach the 50% effect level with Rattus norvegicus [3] (ED50). Moreover, the values for the Relative potency with Rattus norvegicus [4] and in the assay on Rattus norvegicus [5] were 7.6 and 3, respectively.
`Cc1cc(/C=C/c2ccccc2OCC(O)CNC(C)C)on1` (stereo not given): the ED20 is greater than 21.5 mg/kg with Rattus norvegicus [1] and roughly 0.65 mg/kg with Rattus norvegicus [2]. The compound also registered an ED50 in the assay with Rattus norvegicus [3] of 0.006 mg/kg. The Relative potency is 8 with Rattus norvegicus [4] and 23.3 in the assay on Rattus norvegicus [5].
Consider `COCc1cc(/C=C/c2ccccc2OCC(O)CNC2CC2)on1` (stereo not given), for which the values for the ED20 with Rattus norvegicus [1] and in the assay with Rattus norvegicus [2] were roughly 10 mg/kg and roughly 1 mg/kg, respectively. For the same compound, the results for the ED50 in the assay on Rattus norvegicus [3] and in the assay with Rattus norvegicus [9] were roughly 0.01 mg/kg and 0.73 mg/kg, respectively. For the same compound, the Relative potency in the assay on Rattus norvegicus [4] is given as roughly 5.2; in the assay filed under Rattus norvegicus [8], 0.6; with Rattus norvegicus [5], roughly 14; in the assay with Rattus norvegicus [6], roughly 4.8.
Take `Cc1cc(/C=C/c2ccccc2OCC(O)CNC2CC2)on1` (stereo not given): the ED20 with Rattus norvegicus [1] is roughly 21.5 mg/kg; in the assay on Rattus norvegicus [2], roughly 1.47 mg/kg. Also, the ED50 in the assay with Rattus norvegicus [3] was 0.0091 mg/kg; with Rattus norvegicus [9], 0.63 mg/kg. For the same compound, the Relative potency was roughly 3.5 in the assay on Rattus norvegicus [4], 0.8 in the assay listed under Rattus norvegicus [8], 15.4 in the assay with Rattus norvegicus [5] and roughly 2.2 in the assay with Rattus norvegicus [6].
`Cc1noc(/C=C/c2ccccc2OCC(O)CNC(C)(C)C)c1C` (stereo not given): the figures for the ED20 in the assay on Rattus norvegicus [1] and with Rattus norvegicus [2] were greater than 21.5 mg/kg and roughly 0.68 mg/kg, respectively. Further, in the assay with Rattus norvegicus [3], the ED50 is roughly 0.0215 mg/kg. In addition, the Relative potency in the assay with Rattus norvegicus [4] is reported as roughly 7.6; with Rattus norvegicus [5], roughly 6.5.
For `Cc1cc(/C=C/c2ccccc2OCC(O)CNC(C)(C)CCc2ccc(O)cc2)on1` (stereo not given), the figures for the ED20 in the assay with Rattus norvegicus [1] and in the assay on Rattus norvegicus [2] were roughly 21.5 mg/kg and roughly 1 mg/kg, respectively. This compound also registered an ED50 in the assay on Rattus norvegicus [3] of roughly 0.0215 mg/kg. For the same compound, the Relative potency in the assay with Rattus norvegicus [4] is roughly 5.2; in the assay on Rattus norvegicus [5] it was roughly 6.5; in the assay on Rattus norvegicus [6], roughly 2.2.
As for `C#CC(C)(C)NCC(O)COc1ccccc1/C=C/c1cc(C)no1.Cl` (stereo not given), the values for the ED20 with Rattus norvegicus [1] and in the assay with Rattus norvegicus [2] were roughly 46.4 mg/kg and roughly 1.25 mg/kg, respectively. In the assay with Rattus norvegicus [3], the ED50 is roughly 0.0681 mg/kg. Further, the Relative potency is 4.2 in the assay on Rattus norvegicus [4], roughly 2.1 in the assay on Rattus norvegicus [5] and roughly 1 with Rattus norvegicus [6].
For `Cc1cc(/C=C/c2ccccc2OCC(O)CNC(C)(C)C)on1.Cl` (stereo not given), the figures for the ED20 in the assay with Rattus norvegicus [1] and in the assay on Rattus norvegicus [2] were 14.5 mg/kg and 0.4 mg/kg, respectively. For the same compound, the values for the ED50 in the assay with Rattus norvegicus [3] and in the assay with Rattus norvegicus [9] were 0.0088 mg/kg and 0.12 mg/kg, respectively. Also, the Relative potency is 13 in the assay with Rattus norvegicus [4], 3.9 in the assay listed under Rattus norvegicus [8], 15.9 with Rattus norvegicus [5] and 3.3 with Rattus norvegicus [6].
Turning to `Cc1cc(/C=C/c2ccccc2OCC(O)CNC(C)C)no1.Cl` (stereo not given), the values for the ED20 in the assay with Rattus norvegicus [1] and in the assay on Rattus norvegicus [2] were roughly 46.4 mg/kg and roughly 2.15 mg/kg, respectively. The same compound returned an ED50 in the assay with Rattus norvegicus [3] of 0.0034 mg/kg. Further, the results for the Relative potency in the assay with Rattus norvegicus [4], in the assay with Rattus norvegicus [5] and with Rattus norvegicus [6] were roughly 2.4, 41.2 and 1, respectively.
`Cc1noc(/C=C/c2ccccc2OCC(O)CNC(C)(C)C)c1[N+](=O)[O-]` (stereo not given): the ED20 was greater than 21.5 mg/kg with Rattus norvegicus [1] and roughly 1 mg/kg with Rattus norvegicus [2]. The compound further showed a 50% effective dose (ED50) in the assay with Rattus norvegicus [3] of roughly 0.0681 mg/kg. The Relative potency is roughly 5.2 with Rattus norvegicus [4] and roughly 2.1 with Rattus norvegicus [5].
As for `CC(C)(C)NCC(O)COc1ccccc1/C=C/c1cc(C(C)(C)C)no1.Cl` (stereo not given), the figures for the ED20 in the assay with Rattus norvegicus [1] and in the assay on Rattus norvegicus [2] were greater than 46.4 mg/kg and greater than 1 mg/kg, respectively. The compound also gave an ED50 in the assay with Rattus norvegicus [3] of roughly 0.0215 mg/kg. Also, the Relative potency in the assay with Rattus norvegicus [5] is recorded as roughly 6.5.
For `COc1ccc(CCC(C)(C)NCC(O)COc2ccccc2/C=C/c2cc(C)no2)cc1` (stereo not given), the values for the ED20 in the assay on Rattus norvegicus [1] and in the assay with Rattus norvegicus [2] were roughly 21.5 mg/kg and roughly 1 mg/kg, respectively. For the same compound, the ED50 in the assay with Rattus norvegicus [3] is roughly 0.215 mg/kg. The Relative potency in the assay on Rattus norvegicus [4] was roughly 5.2; in the assay on Rattus norvegicus [5], roughly 0.7; in the assay with Rattus norvegicus [6], roughly 2.2.
As to `CCc1cc(/C=C/c2ccccc2OCC(O)CNC(C)(C)C)on1.Cl` (stereo not given), the ED20 is greater than 21.5 mg/kg with Rattus norvegicus [1] and 0.93 mg/kg with Rattus norvegicus [2]. Further, in the assay with Rattus norvegicus [3], the ED50 is roughly 0.0215 mg/kg. Also, the Relative potency with Rattus norvegicus [4] is 5.6; in the assay with Rattus norvegicus [5], roughly 6.5.
For `COCc1cc(/C=C/c2ccccc2OCC(O)CNC(C)C)on1.Cl` (stereo not given), the ED20 in the assay on Rattus norvegicus [1] is 18.2 mg/kg; in the assay with Rattus norvegicus [2], roughly 1 mg/kg. Besides, the results for the ED50 with Rattus norvegicus [3] and in the assay on Rattus norvegicus [9] were 0.0064 mg/kg and 0.61 mg/kg, respectively. The Relative potency in the assay on Rattus norvegicus [4] is given as roughly 5.2; in the assay listed under Rattus norvegicus [8], 0.8; in the assay with Rattus norvegicus [5], 21.9; in the assay on Rattus norvegicus [6], 2.6.
Consider `Cc1noc(/C=C/c2ccccc2OCC(O)CNC(C)(C)C)c1Cl` (stereo not given), for which the ED20 in the assay on Rattus norvegicus [1] is greater than 21.5 mg/kg; in the assay with Rattus norvegicus [2], roughly 1 mg/kg. Further, the 50% effect level in the assay with Rattus norvegicus [3] (ED50) was put at a dose of 0.014 mg/kg. Besides, the Relative potency is recorded as roughly 5.2 with Rattus norvegicus [4] and 10 in the assay on Rattus norvegicus [5].
For the compound `COCc1cc(/C=C/c2ccccc2OCC(O)CNC(C)(C)C)on1.Cl` (stereo not given), the ED20 is roughly 21.5 mg/kg in the assay on Rattus norvegicus [1] and roughly 0.8 mg/kg in the assay on Rattus norvegicus [2]. Further, the ED50 in the assay with Rattus norvegicus [3] came out at 0.0074 mg/kg; in the assay with Rattus norvegicus [9], 0.21 mg/kg. Besides, the Relative potency with Rattus norvegicus [4] is given as roughly 6.5; in the assay filed under Rattus norvegicus [8], 2.2; with Rattus norvegicus [5], 18.9; in the assay on Rattus norvegicus [6] it was roughly 2.2.
Take `CC(CCc1ccccc1)NCC(O)c1ccc(O)c(C(N)=O)c1` (stereo not given) [LABETALOL]: the ED20 is 47.7 mg/kg in the assay on Rattus norvegicus [1] and 5.2 mg/kg in the assay with Rattus norvegicus [2]. For the same compound, the ED50 in the assay on Rattus norvegicus [3] was 0.14 mg/kg; in the assay on Rattus norvegicus [9] it was 0.47 mg/kg. Also, the Relative potency in the assay with Rattus norvegicus [4], in the assay filed under Rattus norvegicus [8], with Rattus norvegicus [5] and in the assay on Rattus norvegicus [6] was 1 throughout.
For the compound `CCc1cc(/C=C/c2ccccc2OCC(O)CNC(C)C)on1.Cl` (stereo not given), the ED20 in the assay on Rattus norvegicus [1] was determined as 9.38 mg/kg; in the assay with Rattus norvegicus [2], 0.41 mg/kg. The ED50 with Rattus norvegicus [3] was roughly 0.0215 mg/kg. Moreover, the results for the Relative potency with Rattus norvegicus [4], in the assay on Rattus norvegicus [5] and in the assay with Rattus norvegicus [6] were 12.7, roughly 6.5 and 5.1, respectively.

As a reminder, the ED50 is the dose that gives a 50% effect, or the effect in half of the subjects.

Values taken from ChEMBL document CHEMBL1121762, “2-(Isoxazolylethenyl)phenoxypropanolamines: a new class of beta-receptor antagonists with antihypertensive activity” (1981).
